Hits are enriched below; roughly 2.2% of the tested compounds scored in any of these assays.
GRK2 aptamer HTS: blocks RNA aptamer binding to human GRK2 | 330,000 tested, 0.59% active | inhibition of aptamer binding, % at 10 µM | bead flow cytometry, FAM-aptamer displacement from GRK2 | AID 488847;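 active means inhibition of aptamer binding above 40%, roughly 3 SD of noise, on plates passing a quality check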;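 further: median bead fluorescence of bound FAM aptamer so fluorescent compounds give negative values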
Target sequence (P25098 whole entry, looked up): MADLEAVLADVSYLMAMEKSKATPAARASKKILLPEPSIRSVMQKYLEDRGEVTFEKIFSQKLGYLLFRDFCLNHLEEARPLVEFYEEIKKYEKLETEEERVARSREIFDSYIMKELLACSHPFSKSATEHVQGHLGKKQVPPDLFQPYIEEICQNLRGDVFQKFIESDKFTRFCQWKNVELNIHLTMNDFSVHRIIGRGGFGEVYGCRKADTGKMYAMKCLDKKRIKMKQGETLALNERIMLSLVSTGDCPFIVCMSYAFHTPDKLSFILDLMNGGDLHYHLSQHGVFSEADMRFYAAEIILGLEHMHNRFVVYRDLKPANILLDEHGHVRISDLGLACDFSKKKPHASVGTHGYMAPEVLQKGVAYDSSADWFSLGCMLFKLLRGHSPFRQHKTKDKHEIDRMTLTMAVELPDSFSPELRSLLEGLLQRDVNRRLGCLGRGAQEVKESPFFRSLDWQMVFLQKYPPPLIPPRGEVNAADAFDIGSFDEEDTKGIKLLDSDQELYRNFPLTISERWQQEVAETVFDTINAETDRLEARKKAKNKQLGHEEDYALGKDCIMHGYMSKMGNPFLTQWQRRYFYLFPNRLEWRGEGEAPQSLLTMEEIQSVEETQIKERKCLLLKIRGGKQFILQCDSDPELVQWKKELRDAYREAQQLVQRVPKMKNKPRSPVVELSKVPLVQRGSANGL
HCV NS3 hel inh: inhibitors of Hepatitis C virus NS3 helicase. NS3 helicase DNA unwinding, Cy5 molecular beacon fluorescence. inhibition, % at 10.9 µM. 290,000 tested, 0.56% active;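 active means inhibition above the mean of all tested compounds plus 3 SD, set per campaign, cut at about 35% in these data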
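Test system: hepatitis C virus NS3 helicase domain fragment enzyme. Also added: annealed dual-labelled DNA beacon duplex, ATP-started. Timing: 60 min unwinding reaction at 25 °C after ATP addition. Technique: Cy5 fluorescence. Measure: % inhibition of unwinding.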
core dimer inh: blocks dimerization of HCV core protein. TR-FRET GST/Flag-core106 dimerization, 1536-well. inhibition, % at 5 µM. 300,000 tested, 0.33% active. AID 1899;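 active means inhibition above the mean of all tested compounds plus 3 SD, set per screening campaign, cut at about 45% in these data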
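System: GST-tagged and Flag-tagged HCV core protein residues 1-106 / Input: core106 proteins, GST 13.5 nM and Flag 17 nM / Buffer or medium: KF-containing HEPES buffer, pH 7.45, DTT, CHAPS, BSA / Probe or stimulus: Eu-anti-GST and XL665-anti-Flag labelled anti-tag antibodies / Schedule: 4 h, 22.5 °C incubation / Technique: TR-FRET 671 and 617 nm emission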
DAGLB inh: blocks human DAGLB lipase activity; Q8NCG7; HEK293T DAGLB membrane lysate, EnzChek fluorogenic substrate; inhibition, % at 5.17 µM; 340,000 tested, 0.059% active; in the data active means inhibition above about 34%
GPR7 antagonist: antagonists of human GPR7 (neuropeptides B/W receptor 1). GPR7-expressing cells, fluorescence antagonist assay. P48145. inhibition, % at 4.4 µM. 290,000 tested, 1.1% active; in the data active means inhibition above about 16%, passing the limit was not always enough;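 further: cells stimulated with the agonist NPW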
DNA FID counter-1: fluorescent intercalator displacement, NS3 helicase counter-screen; 290,000 tested, 0.17% active; inhibition, % at 7.9 µM; DNA fluorescent intercalator displacement, fluorescence; AID 1845;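 further: higher means more ethidium bromide displaced from hairpin DNA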
NS3 helicase cf: confirmation of Hepatitis C virus NS3 helicase inhibitors | shares compounds with HCV NS3 hel inh | 1,600 tested, 31% active | inhibition, % at 10.9 µM | NS3 helicase DNA unwinding, Cy5 molecular beacon fluorescence | AID 1943;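 active means inhibition above the mean of all tested compounds plus 3 SD, cutoff set per campaign, cut at about 36% in these data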
DNA FID counter-2: counter-screen for HCV NS3 helicase inhibitors: DNA intercalator displacement | shares compounds with HCV NS3 hel inh | 1,600 tested, 4% active | DNA fluorescent intercalator displacement, fluorescence | inhibition, % at 7.9 µM;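 further: higher means more displacement of ethidium bromide from the DNA hairpin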
DNA FID DR: DNA intercalator displacement in dose response | shares compounds with HCV NS3 hel inh | fluorescent intercalator displacement from DNA, fluorescence | 120 tested, under 10 active | AID 2172 | IC50, µM; call rule not given here
Numbers stand for hits. Unless noted, no stated cut-off is given here; in the data, active means inhibition above about 37%; inactive means the rest.

Results for Cc1c(Cc2ccccc2)sc(NC(=O)C(C)(C)C)c1C(N)=O ?
GRK2 aptamer HTS: inactive; HCV NS3 hel inh: inactive; core dimer inh: inactive; DAGLB inh: inactive; GPR7 antagonist: inactive; DNA FID counter-1: inactive

Results for CCCNc1c(F)c(F)c2c(C)c3ccccc3nc2c1F ?
GRK2 aptamer HTS: inactive; HCV NS3 hel inh: 41; core dimer inh: inactive; DAGLB inh: inactive; GPR7 antagonist: inactive; DNA FID counter-1: inactive; NS3 helicase cf: inactive; DNA FID counter-2: inactive

How did COc1ccc(N(CC(=O)NCCC2=CCCCC2)S(=O)(=O)c2c(C)[nH]c(=O)[nH]c2=O)cc1 do in these assays?
GRK2 aptamer HTS: inactive; HCV NS3 hel inh: 37; core dimer inh: inactive; DAGLB inh: inactive; GPR7 antagonist: inactive; DNA FID counter-1: inactive; NS3 helicase cf: inactive; DNA FID counter-2: inactive

Results for Cc1cc(C)n(-c2ccc(C(=O)OCC(=O)c3ccc(Br)s3)cc2)n1 ?
GRK2 aptamer HTS: inactive; HCV NS3 hel inh: 50; core dimer inh: inactive; DAGLB inh: inactive; GPR7 antagonist: inactive; DNA FID counter-1: inactive; NS3 helicase cf: inactive; DNA FID counter-2: inactive

What do the screens show for `Clc1ccc(-c2noc(CSc3nnc(-c4ccncc4)n3-c3ccccc3)n2)cc1`?
GRK2 aptamer HTS: inactive; HCV NS3 hel inh: inactive; core dimer inh: inactive; DAGLB inh: inactive; GPR7 antagonist: inactive; DNA FID counter-1: inactive

What do the screens show for `CCNC(C(=O)c1c[nH]c2c(CC)cccc12)c1ccccc1` (stereo unspecified)?
GRK2 aptamer HTS: inactive; HCV NS3 hel inh: inactive; core dimer inh: inactive; DAGLB inh: inactive; GPR7 antagonist: inactive; DNA FID counter-1: inactive

What do the screens show for `Cc1c(N=C2N=C(NC(=O)NC(C)(C)C)c3ccccc32)c(=O)n(-c2ccccc2)n1C`?
GRK2 aptamer HTS: inactive; HCV NS3 hel inh: 58; core dimer inh: inactive; DAGLB inh: inactive; GPR7 antagonist: inactive; DNA FID counter-1: inactive; NS3 helicase cf: inactive; DNA FID counter-2: inactive

What do the screens show for `O=C(O)c1ccccc1-c1ccccc1C(=O)NNc1ccc([N+](=O)[O-])cc1`?
GRK2 aptamer HTS: inactive; HCV NS3 hel inh: 38; core dimer inh: inactive; DAGLB inh: inactive; GPR7 antagonist: inactive; DNA FID counter-1: inactive; NS3 helicase cf: inactive; DNA FID counter-2: inactive

How did O=C(O)CC(c1cccc2ccccc12)n1cccc1 (stereo unspecified) do in these assays?
GRK2 aptamer HTS: inactive; HCV NS3 hel inh: 67; core dimer inh: inactive; DAGLB inh: inactive; GPR7 antagonist: inactive; DNA FID counter-1: inactive; NS3 helicase cf: inactive; DNA FID counter-2: inactive

What do the screens show for `O=C(Nc1ncc(Br)s1)C(Cc1ccccc1)n1cccc1` (stereo unspecified)?
GRK2 aptamer HTS: inactive; HCV NS3 hel inh: 44; core dimer inh: inactive; DAGLB inh: inactive; GPR7 antagonist: inactive; DNA FID counter-1: inactive; NS3 helicase cf: inactive; DNA FID counter-2: inactive

What do the screens show for `N#CC1=C(S)N(c2ccccc2)C(c2ccc(-c3cccc(Cl)c3)o2)NC1=O` (stereo unspecified)?
GRK2 aptamer HTS: inactive; HCV NS3 hel inh: 36; core dimer inh: inactive; DAGLB inh: inactive; GPR7 antagonist: inactive; DNA FID counter-1: inactive; NS3 helicase cf: 60; DNA FID counter-2: inactive

How did Cc1cccc(NC(=O)c2cccc(S(=O)(=O)N(C)c3ccccc3)c2)n1 do in these assays?
GRK2 aptamer HTS: inactive; DAGLB inh: inactive

How did Cc1ccc(S(=O)(=O)N(C)c2ccc(OCC(=O)Nc3ccc(S(C)(=O)=O)cc3)cc2)cc1 do in these assays?
DAGLB inh: inactive

How did O=C1ON=C(c2ccccc2)/C1=C/c1ccc(O)c(O)c1 do in these assays?
GRK2 aptamer HTS: inactive; HCV NS3 hel inh: 46; core dimer inh: inactive; DAGLB inh: inactive; GPR7 antagonist: inactive; DNA FID counter-1: inactive; NS3 helicase cf: inactive; DNA FID counter-2: inactive

How did CCOc1ccc(/C=N/OCC(=O)NCc2ccco2)cc1 do in these assays?
GRK2 aptamer HTS: inactive; HCV NS3 hel inh: inactive; core dimer inh: inactive; DAGLB inh: inactive; GPR7 antagonist: inactive; DNA FID counter-1: inactive

How did Cc1cc(C)nc(OC(C(=O)O)C(OCCc2ccccc2)(c2ccccc2)c2ccccc2)n1 (stereo unspecified) do in these assays?
GRK2 aptamer HTS: inactive; HCV NS3 hel inh: 37; core dimer inh: inactive; DAGLB inh: inactive; GPR7 antagonist: inactive; DNA FID counter-1: inactive; NS3 helicase cf: 107; DNA FID counter-2: inactive

What do the screens show for `COc1cccc(C2C(C#N)=C(N)OC3=C2C(=O)CC(c2ccco2)C3)c1OCc1ccc(F)cc1` (stereo unspecified)?
GRK2 aptamer HTS: inactive; HCV NS3 hel inh: 39; core dimer inh: 57; DAGLB inh: inactive; GPR7 antagonist: inactive; DNA FID counter-1: inactive; NS3 helicase cf: 64; DNA FID counter-2: inactive; DNA FID DR: inactive

Results for Cc1ccc(NC(=O)c2ncn(CCCNCCCc3ccccc3)n2)cc1C ?
DAGLB inh: inactive

What do the screens show for `O=C(O)CN1C(=O)/C(=C\c2cc(Br)ccc2OCc2ccc(Cl)cc2Cl)SC1=S`?
GRK2 aptamer HTS: inactive; HCV NS3 hel inh: 76; core dimer inh: inactive; DAGLB inh: inactive; GPR7 antagonist: inactive; DNA FID counter-1: inactive; NS3 helicase cf: 86; DNA FID counter-2: 52

How did CCOC(=O)c1cnc(-c2ccccc2)nc1N1CCOCC1 do in these assays?
GRK2 aptamer HTS: inactive; HCV NS3 hel inh: 49; core dimer inh: inactive; DAGLB inh: inactive; GPR7 antagonist: inactive; DNA FID counter-1: inactive; NS3 helicase cf: inactive; DNA FID counter-2: inactive

What do the screens show for `NC(=O)C1CCN(C(=O)COc2ccc3ccccc3c2Br)CC1`?
GRK2 aptamer HTS: inactive; HCV NS3 hel inh: inactive; core dimer inh: inactive; DAGLB inh: inactive; GPR7 antagonist: inactive; DNA FID counter-1: inactive

What do the screens show for `O=C(O)c1nnn(-c2cccc(C(F)(F)F)c2)c1-c1ccccc1`?
GRK2 aptamer HTS: inactive; HCV NS3 hel inh: inactive; core dimer inh: inactive; DAGLB inh: inactive; GPR7 antagonist: inactive; DNA FID counter-1: inactive

Results for O=C(O)c1ccccc1C(=O)c1ccc2c(c1)CCC2 ?
GRK2 aptamer HTS: inactive; HCV NS3 hel inh: inactive; core dimer inh: inactive; DAGLB inh: inactive; GPR7 antagonist: inactive; DNA FID counter-1: inactive

How did O=C(Cc1ccc([N+](=O)[O-])cc1)N1CCN=C1SCc1ccccc1 do in these assays?
GRK2 aptamer HTS: inactive; HCV NS3 hel inh: inactive; core dimer inh: inactive; DAGLB inh: inactive; GPR7 antagonist: inactive; DNA FID counter-1: inactive

What do the screens show for `O=C(CCN1C(=O)/C(=C\c2ccco2)SC1=S)Nc1ccc(C(=O)O)c(O)c1`?
GRK2 aptamer HTS: inactive; HCV NS3 hel inh: inactive; core dimer inh: inactive; DAGLB inh: inactive; GPR7 antagonist: inactive; DNA FID counter-1: inactive
